Measurements reported in ChEMBL document CHEMBL3526048, “In vitro metabolism of rivoglitazone, a novel peroxisome proliferator-activated receptor γ agonist, in rat, monkey, and human liver microsomes and freshly isolated hepatocytes” (Drug Metab Dispos, 2011).

Columns and labels:
[1] = Drug metabolism in rat hepatocytes assessed as formation of 2-mercapto-3-(4-((6-methoxy-1-methyl-1H-benzo[d]imidazol-2-yl)methoxy)phenyl)propanamide at 30 uM after 3 hrs by radio-HPLC/LC-MS/MS analysis in presence of NADPH-generating system and NADPH-generating system/SAM; format: ADME, cell-based, Hepatocyte
[2] = Drug metabolism in human hepatocytes assessed as formation of 5-hydroxy-5-(4-((6-methoxy-1-methyl-1H-benzo[d]imidazol-2-yl)methoxy)benzyl)thiazolidine-2,4-dione at 30 uM after 3 hrs by radio-HPLC/LC-MS/MS analysis in presence of NADPH-generating system and NADPH-generating system/SAM; format: ADME, cell-based, Hepatocyte
Liver microsome = experiment: Drug metabolism in Sprague-Dawley rat liver microsomes assessed as formation of 2-((4-((2,4-dioxothiazolidin-5-yl)methyl)phenoxy)methyl)-1-methyl-1H-benzo[d]imidazol-6-yl hydrogen sulfate at 20 uM by radio-HPLC/LC-MS/MS analysis; format: ADME
Cytochrome P450 3A5 = Cytochrome P450 3A5 (Homo sapiens, UniProt P20815); experiment: Activity of human CYP3A5 expressed in microsomes isolated from baculovirus infected insect cell assessed as enzyme-mediated 5-(4-((6-methoxy-1H-benzo[d]imidazol-2-yl)methoxy)benzyl)thiazolidine-2,4-dione formation at 20 uM after 2 hrs by radio-HPLC/LC-MS/MS analysis in presence of NADPH-generating system and NADPH-generating system/SAM; format: ADME
Sequence of Cytochrome P450 3A5 (P20815 whole entry): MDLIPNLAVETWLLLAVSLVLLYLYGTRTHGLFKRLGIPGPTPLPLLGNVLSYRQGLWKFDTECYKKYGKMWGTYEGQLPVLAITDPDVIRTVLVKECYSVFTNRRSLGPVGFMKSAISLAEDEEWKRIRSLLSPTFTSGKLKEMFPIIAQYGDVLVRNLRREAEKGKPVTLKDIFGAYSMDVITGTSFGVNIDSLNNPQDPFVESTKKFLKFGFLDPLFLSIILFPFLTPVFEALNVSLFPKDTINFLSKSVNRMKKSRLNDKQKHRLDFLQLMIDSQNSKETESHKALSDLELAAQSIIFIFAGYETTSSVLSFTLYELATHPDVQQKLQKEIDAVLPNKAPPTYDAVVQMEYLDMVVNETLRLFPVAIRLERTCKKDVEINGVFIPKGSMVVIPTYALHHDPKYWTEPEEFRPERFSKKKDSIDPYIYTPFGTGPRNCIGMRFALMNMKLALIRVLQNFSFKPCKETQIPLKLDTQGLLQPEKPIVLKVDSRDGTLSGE
In short: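 cDNA-expressed human CYP3A5 in baculovirus-insect-cell microsomes (1 mg/ml protein) was incubated with [¹⁴C]rivoglitazone (20 μM) in 50 mM potassium phosphate (pH 7.4) or 100 mM Tris-HCl (pH 7.5). NADPH-generating system: 2 mM NADP⁺, 20 mM glucose 6-phosphate, 2 units/ml G6PDH, 10 mM MgCl₂. Incubation ran 2 h at 37°C with shaking; insect-cell control supersomes served as control. Acetonitrile stop, supernatant concentrated, then radio-HPLC, LC-MS and LC-MS/MS.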

[3] = biological target: T1, UDP-glucuronosyltransferase 2B17 (Homo sapiens, UniProt O75795); experiment: Activity of human UGT2B17 expressed in microsomes isolated from baculovirus infected insect cell assessed as enzyme-mediated (2S,3S,4S,5R,6R)-6-((1-carboxy-2-(4-((6-methoxy-1-methyl-1H-benzo[d]imidazol-2-yl)methoxy)phenyl)ethylthio)carbonylamino)-3,4,5-trihydroxytetrahydro-2H-pyran-2-carboxylic acid formation at 20 uM after 4 hrs by radio-HPLC/LC-MS/MS analysis in presence of UDPGA; format: ADME
T1 sequence (O75795 whole entry): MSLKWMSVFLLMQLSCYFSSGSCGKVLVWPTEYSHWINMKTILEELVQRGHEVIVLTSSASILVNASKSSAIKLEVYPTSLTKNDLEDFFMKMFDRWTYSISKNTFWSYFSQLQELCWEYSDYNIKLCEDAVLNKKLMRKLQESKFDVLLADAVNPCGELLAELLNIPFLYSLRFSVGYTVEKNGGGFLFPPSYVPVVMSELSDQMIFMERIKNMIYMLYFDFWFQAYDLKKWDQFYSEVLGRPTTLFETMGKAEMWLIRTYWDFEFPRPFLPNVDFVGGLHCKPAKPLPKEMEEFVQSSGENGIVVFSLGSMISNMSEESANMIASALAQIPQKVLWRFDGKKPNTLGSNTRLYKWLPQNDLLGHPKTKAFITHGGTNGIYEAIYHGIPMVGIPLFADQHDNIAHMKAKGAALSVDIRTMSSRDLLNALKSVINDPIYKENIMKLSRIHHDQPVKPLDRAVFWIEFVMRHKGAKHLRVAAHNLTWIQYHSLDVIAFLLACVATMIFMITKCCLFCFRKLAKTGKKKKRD

Cytochrome P450 2D6 = Cytochrome P450 2D6 (Homo sapiens, UniProt P10635); experiment: Activity of human CYP2D6 expressed in microsomes isolated from baculovirus infected insect cell assessed as enzyme-mediated 2-amino-3-((1-carboxy-2-(4-((6-methoxy-1-methyl-1H-benzo[d]imidazol-2-yl)methoxy)phenyl)ethyl)disulfanyl)propanoic acid formation at 20 uM after 2 hrs by radio-HPLC/LC-MS/MS analysis; format: ADME
Sequence of Cytochrome P450 2D6 (P10635 whole entry): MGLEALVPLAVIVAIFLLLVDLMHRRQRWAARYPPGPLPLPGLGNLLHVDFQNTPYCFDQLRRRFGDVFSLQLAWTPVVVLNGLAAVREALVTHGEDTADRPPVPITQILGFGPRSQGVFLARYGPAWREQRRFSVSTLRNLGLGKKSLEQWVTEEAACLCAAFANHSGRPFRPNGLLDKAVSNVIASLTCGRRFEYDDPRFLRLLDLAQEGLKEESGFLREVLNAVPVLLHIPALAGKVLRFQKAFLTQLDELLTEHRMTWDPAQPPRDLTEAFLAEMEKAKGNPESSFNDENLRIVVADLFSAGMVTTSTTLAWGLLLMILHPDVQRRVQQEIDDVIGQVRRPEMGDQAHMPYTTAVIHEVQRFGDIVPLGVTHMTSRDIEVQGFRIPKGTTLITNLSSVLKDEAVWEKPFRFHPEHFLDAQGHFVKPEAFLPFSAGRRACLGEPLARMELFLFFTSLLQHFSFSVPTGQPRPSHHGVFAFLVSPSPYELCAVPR
In short: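 Baculovirus-insect-cell microsomes expressing the human CYP (1 mg/ml protein) were incubated with [14C]rivoglitazone (20 μM) in 50 mM potassium phosphate (pH 7.4) or 100 mM Tris-HCl (pH 7.5) with an NADPH-generating system (2 mM NADP+, 20 mM glucose 6-phosphate, 2 units/ml G6PDH, 10 mM MgCl2) for 2 h at 37°C. Insect-cell control supersomes served as the control. Reactions were stopped with acetonitrile, and the concentrated supernatants were analysed by radio-HPLC, LC-MS and LC-MS/MS.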

Cytochrome P450 2C9 = Cytochrome P450 2C9 (Homo sapiens, UniProt P11712); experiment: Activity of human CYP2C9 expressed in microsomes isolated from baculovirus infected insect cell assessed as enzyme-mediated 5-hydroxy-5-(4-((6-methoxy-1-methyl-1H-benzo[d]imidazol-2-yl)methoxy)benzyl)thiazolidine-2,4-dione formation at 20 uM after 2 hrs by radio-HPLC/LC-MS/MS analysis in presence of NADPH-generating system and NADPH-generating system/SAM; format: ADME
Sequence of Cytochrome P450 2C9 (P11712 whole entry): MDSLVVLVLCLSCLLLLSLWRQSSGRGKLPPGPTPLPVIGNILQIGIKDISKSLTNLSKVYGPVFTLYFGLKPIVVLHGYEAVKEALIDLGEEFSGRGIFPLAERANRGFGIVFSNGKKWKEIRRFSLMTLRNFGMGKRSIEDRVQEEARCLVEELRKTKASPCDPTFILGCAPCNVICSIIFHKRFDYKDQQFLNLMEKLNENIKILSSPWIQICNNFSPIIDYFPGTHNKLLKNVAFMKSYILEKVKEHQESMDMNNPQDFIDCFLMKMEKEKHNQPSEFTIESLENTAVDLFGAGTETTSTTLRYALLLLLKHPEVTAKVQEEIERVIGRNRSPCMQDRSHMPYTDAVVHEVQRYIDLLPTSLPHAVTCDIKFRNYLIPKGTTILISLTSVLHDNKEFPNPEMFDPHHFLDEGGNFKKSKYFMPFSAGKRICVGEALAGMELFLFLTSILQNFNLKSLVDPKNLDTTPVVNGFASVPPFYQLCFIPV

[4] = biological target: T2, UDP-glucuronosyltransferase 2B15 (Homo sapiens, UniProt P54855); experiment: Activity of human UGT2B15 expressed in microsomes isolated from baculovirus infected insect cell assessed as enzyme-mediated 2-mercapto-3-(4-((6-methoxy-1-methyl-1H-benzo[d]imidazol-2-yl)methoxy)phenyl)propanoic acid formation at 20 uM after 4 hrs by radio-HPLC/LC-MS/MS analysis in presence of UDPGA; format: ADME
T2 sequence (P54855 whole entry): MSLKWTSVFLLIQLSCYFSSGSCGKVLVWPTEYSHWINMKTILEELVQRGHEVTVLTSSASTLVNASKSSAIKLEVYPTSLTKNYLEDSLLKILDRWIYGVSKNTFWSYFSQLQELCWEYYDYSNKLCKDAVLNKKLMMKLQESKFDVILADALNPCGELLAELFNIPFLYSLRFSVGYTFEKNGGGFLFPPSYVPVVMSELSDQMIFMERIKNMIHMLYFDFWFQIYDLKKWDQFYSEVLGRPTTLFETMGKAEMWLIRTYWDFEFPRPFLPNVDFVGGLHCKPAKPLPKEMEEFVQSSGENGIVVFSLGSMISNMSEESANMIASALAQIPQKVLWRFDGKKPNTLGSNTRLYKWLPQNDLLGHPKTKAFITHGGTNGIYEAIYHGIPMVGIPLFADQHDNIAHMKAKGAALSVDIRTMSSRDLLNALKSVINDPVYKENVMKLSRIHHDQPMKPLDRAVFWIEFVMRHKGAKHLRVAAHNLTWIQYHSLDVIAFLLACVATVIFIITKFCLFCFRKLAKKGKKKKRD

Measured: Drug metabolism

COc1ccc2nc(COc3ccc(C[14CH]4SC(=O)NC4=O)cc3)n(C)c2c1.Cl (racemic)
metabolite_detected: [2] | Cytochrome P450 3A5 | Cytochrome P450 2C9
metabolite_not_detected: all other assays above
